Compound activity: PubChem, several laboratories
Shown are actives, neighbours in structure and some others; about 1.4% of the full set was active somewhere.
HNF4A DNA FP: change in binding of human HNF4 alpha to DNA | HNF4a-FITC DNA binding, fluorescence polarization, 1 h | activity change, % at 10 µM | AID 1224865 | actives 0.3% (n = 360,000); in the data active means activity change above about 30%, passing the limit was not always enough
IDE inh: cellular human IDE inhibition | P14735 | HEK cells, FAbetaB cleavage, fluorescence polarization | inhibition, % at 5.59 µM | actives 0.41% (n = 320,000) | AID 434962;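 active means percent inhibition above the average of all tested compounds plus 3 SD, set per screening campaign, cut at about 16% in these data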;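 further: IDE supplied by intact live HEK cells; FP after avidin binding of uncleaved biotin substrate so inhibition keeps polarization high; 0% = DMSO wells and 100% = 60 µM reference IDE inhibitor Ii1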
IDE act: boosts human insulin-degrading enzyme activity in HEK cells; actives 0.073% (n = 340,000); activation, % at 5.96 µM; FAbeta-B cleavage, fluorescence polarization; 0% vehicle, 100% cell-free pure enzyme wells; P14735;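 active means activation above the mean of all tested compounds plus 3 SD, set per screening campaign, cut at about 17% in these data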
TPT1 inh: C. albicans TPT1 enzyme inhibition. recombinant caTPT1, FP RNA substrate dephosphorylation. inhibition, % at 5 µM. actives 0.81% (n = 300,000). AID 1962;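 active means inhibition above the mean of all tested compounds plus 3 SD, set per screening campaign, cut at about 24% in these data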;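 further: plate controls were DMSO alone for no effect and ferristatin control at 100 nM for full effect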
CSN inh: blocks human CSN-mediated cullin deneddylation; Q92905; Purified CSN, SCF-Nedd8-OG deneddylation, fluorescence polarization; inhibition, % at 12.5 µM; actives 0.38% (n = 360,000); AID 651999;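 active means pattern-corrected inhibition above about 35%, with an unprinted fluorescence ratio check between 0.5 and 1.5, limit read from the data, passing the limit was not always enough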;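 further: 0% = enzyme with substrate and 100% = substrate without enzyme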
Target sequence (Q92905 whole entry, looked up, one chain of several): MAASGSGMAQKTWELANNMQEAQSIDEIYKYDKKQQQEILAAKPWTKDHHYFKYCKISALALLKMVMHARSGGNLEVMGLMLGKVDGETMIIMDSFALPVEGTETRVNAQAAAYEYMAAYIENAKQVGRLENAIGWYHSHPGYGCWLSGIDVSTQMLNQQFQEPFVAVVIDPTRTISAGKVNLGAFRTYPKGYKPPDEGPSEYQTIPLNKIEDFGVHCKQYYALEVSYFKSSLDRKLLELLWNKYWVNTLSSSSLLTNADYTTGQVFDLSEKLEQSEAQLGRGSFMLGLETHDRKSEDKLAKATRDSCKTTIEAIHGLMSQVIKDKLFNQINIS
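Test system: Human Csn5 produced in HEK293T cells | Compound: 12.5 µM single point | Times: 90 min, room temperature | Signal: Fluorescence polarization readout | Read-out basis: % inhibition of substrate cleavage by Csn5 | Controls: no-enzyme wells high, enzyme-with-substrate wells low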
caTPT1 confirm: TPT1 (C. albicans) inhibition, confirmation; inhibition, % at 5 µM; recombinant caTPT1, fluorescence polarization, RNase T1 coupled; shares compounds with TPT1 inh; actives 74% (n = 2,400); AID 2149;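 active means inhibition above the primary screen limit, the mean inhibition of all tested compounds plus 3 SD, cut at about 25% in these data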
RNase T1 counter: blocks Aspergillus oryzae RNase T1, a TPT1 counter-screen. shares compounds with TPT1 inh. RNase T1 cleavage, fluorescence polarization, 1536-well. inhibition, % at 5 µM. actives 83% (n = 2,400);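 active means inhibition above the solvent-only control well mean plus 3 SD, limit set per screening run, cut at about 23% in these data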;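 further: plate controls were DMSO wells with enzyme for no effect and wells without RNase T1 for full effect; inhibitors block cleavage so intact labeled substrate keeps polarization high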
Target sequence (P00651 whole entry, looked up): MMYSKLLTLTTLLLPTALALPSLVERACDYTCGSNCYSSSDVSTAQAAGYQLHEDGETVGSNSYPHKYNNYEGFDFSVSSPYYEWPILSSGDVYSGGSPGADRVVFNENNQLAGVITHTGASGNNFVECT
IDE inh confirm: confirmation of human insulin-degrading enzyme inhibitors in cells; actives 51% (n = 1,200); shares compounds with IDE inh; inhibition, % at 5.59 µM; HEK cells, FAbetaB cleavage, fluorescence polarization; AID 435028;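 active means mean inhibition across triplicate wells above the cutoff set by the earlier primary insulin-degrading enzyme screen, cut at about 16% in these data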;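 further: 0% = DMSO wells and 100% = 60 µM reference IDE inhibitor Ii1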
HEK293 tox: kills HEK cells in IDE inhibitor counter-screen; shares compounds with IDE inh; HEK293 cytotoxicity, ATP luminescence; inhibition, % at 5.59 µM; actives 28% (n = 1,200); AID 449730; in the data active means inhibition above about 22%;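 further: 0% = vehicle wells and 100% = reference cytotoxic drug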
CSN deneddyl val: Csn5 (human) deneddylation inhibition, single-concentration validation. inhibition, % at 16.6 µM. actives 62% (n = 540). shares compounds with CSN inh. Csn5 deneddylation of SCF-Nedd8OG, fluorescence polarization, 90 min; in the data active means inhibition above about 50%;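 further: 0% = DMSO with enzyme and 100% = no enzyme wells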
MMP2 cntr CSN: MMP-2 (human) inhibition, counter-screen for CSN hits; shares compounds with CSN inh; recombinant MMP-2, FRET substrate fluorescence, 60 min; inhibition, % at 16.6 µM; actives 33% (n = 540); AID 720655;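 active means corrected plate-normalized z-score of 5 or more, or -5 or less, or inhibition of 15% or more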;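 further: plate controls were DMSO wells with enzyme for no effect and buffer wells lacking MMP-2 for full effect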
Thrombin counter: blocks bovine thrombin in a CSN deneddylation counter-screen; shares compounds with CSN inh; bovine thrombin cleavage of Ub4-pepOG, fluorescence polarization; inhibition, % at 16.6 µM; actives 49% (n = 540);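 active means inhibition at or above a set limit, with a fluorescence interference ratio between 0.5 and a set maximum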
An asterisk follows results filed as active; / = not tested or not shown; + = active, no number.

SMILES | HNF4A DNA FP | IDE inh | IDE act | TPT1 inh | CSN inh | caTPT1 confirm | RNase T1 counter | CSN deneddyl val | MMP2 cntr CSN | Thrombin counter | others
CN(Cc1ccccc1)C(=O)[C@@H]1CCCN1C(=O)[C@@H]1CCCN1C(=O)c1cccc(Cl)c1 | 1 | / | / | / | 2 | / | / | / | / | /
COc1ccc(S(=O)(=O)N2CCC[C@H]2C(=O)N2CCC[C@H]2C(=O)NCc2ccc(F)cc2F)cc1C | 2 | / | / | / | -3 | / | / | / | / | /
CCC(C)n1c(NC(=O)c2ccccc2)c(C#N)c2nc3ccccc3nc21 (stereo not drawn) | 33* | 2 | -4 | 117* | 50* | 80* | 85* | 156* | -12 | 54*
COc1cc2cc3c(N)c(C(=O)Nc4sc(C)c(C)c4C#N)sc3nc2cc1OC | 15 | 4 | -8 | 36* | 74* | 39* | 49* | 82* | 1 | 10
O=[N+]([O-])c1ccc(O)c(N=Cc2sc3ccccc3c2O)c1 | 34 | 1 | -9 | 42* | 44* | 38* | 53* | 102* | 8 | 51*
CC1(C)CC(Cc2ccc(C(F)(F)F)cn2)N(C(=O)OC(C)(C)C)C1 (stereo not drawn) | 8 | / | / | / | 2 | / | / | / | / | /
Cc1occc1C(=O)/C(C#N)=C/c1ccc(O)c(Br)c1 | 15 | 3 | -51 | 113* | 40* | 169* | 161* | 41 | -25 | 57*
CCC(=O)N1CCC1(C)C(=O)Nc1ccccc1 (stereo not drawn) | 2 | / | / | / | -4 | / | / | / | / | /
CCCCN(C=O)c1c(CC)nc2ccc(C(=O)NCCc3ccccn3)cn12 | -2 | / | / | / | -3 | / | / | / | / | /
N#C/C(=C\c1ccc(O)cc1)c1nc2ccccc2o1 | 57* | 43* | -124 | 102* | 48* | 114* | 116* | 114* | -13 | 39* | IDE inh confirm=119*;HEK293 tox=14
Cc1ccc2c(nc3s/c(=C/c4cccs4)c(=O)n32)c1C | 6 | / | 1 | / | 4 | / | / | / | / | /
CC(C)(C)N/C=C(\C#N)S(=O)(=O)c1ccc(Br)cc1 | 4 | -9 | / | 0 | 0 | / | / | / | / | /
CC1(C)CC(=O)C2=C(C1)OC(=O)CC2c1cccs1 (stereo not drawn) | -3 | -3 | 2 | -2 | 8 | / | / | / | / | /
Cn1ccc(C(=O)OCC(=O)Nc2ccccc2Cl)n1 | 1 | / | 1 | / | 1 | / | / | / | / | /
Cc1cc(=O)oc2cc(OCC(=O)NCc3ccccn3)ccc12 | 2 | 1 | 1 | -2 | 1 | / | / | / | / | /
COCCCN(CCC#N)C(=O)c1c(-c2c(Cl)cccc2Cl)noc1C | -2 | -1 | 8 | 1 | 1 | / | / | / | / | /
Cc1c(N2C(=O)/C(=C\c3ccc(N(C)C)cc3)N(C)C2=S)c(=O)n(-c2ccccc2)n1C | 44* | 53* | -36 | 150* | 75* | 132* | 133* | 85* | -7 | 68* | IDE inh confirm=40*;HEK293 tox=13
CC(C)CC[n+]1ccccc1/C=C/c1ccc(N(C)C)cc1 | 55* | 37* | -12 | 44* | 38* | 49* | 58* | 88* | -58* | 11 | IDE inh confirm=69*;HEK293 tox=101*
N#CC1=C(SCC(=O)c2cc3ccccc3oc2=O)NC(=O)C(C#N)C12CCCC2 (stereo not drawn) | 10 | 21* | -22 | 49* | 12 | 30* | 39* | / | / | / | IDE inh confirm=9;HEK293 tox=12
COc1cc(/C=N\NC(=O)c2ccc(-c3ccccc3)cc2)cc(OC)c1OC(C)=O | 3 | / | -13 | / | 4 | / | / | / | / | /
CC(C)(C)C(=O)c1c(N)[nH]c(C(=O)c2ccccc2)c1-c1ccccc1Br | 5 | / | / | / | 4 | / | / | / | / | /
CCS(=O)(=O)Nc1ccc(-c2nnc(SCC(=O)c3cccc(OC)c3)o2)cc1 | 1 | 5 | 1 | -3 | 0 | / | / | / | / | /
O=S(=O)(Nc1cc2nc3ccccc3nc2n1Cc1ccccc1)c1ccc(Cl)cc1 | -6 | 9 | -13 | 44* | 70* | 39* | 51* | 77* | -7 | 3
COc1ccc(Cl)cc1C(=O)Nc1cccc(-c2ccc3nncn3n2)c1 | 55* | 17* | -6 | 38* | 137* | 55* | 28* | -14 | 18* | 22* | IDE inh confirm=-1;HEK293 tox=22*
CCc1ccc(Nc2n[n+](-c3ccccc3)c(-c3ccc(N(CC)CC)cc3)s2)cc1 | 175 | 19* | -8 | 105* | 91* | 115* | 112* | 13 | -79* | -84 | IDE inh confirm=23*;HEK293 tox=58*
SMILES | HNF4A DNA FP | IDE inh | IDE act | TPT1 inh | CSN inh | caTPT1 confirm | RNase T1 counter | CSN deneddyl val | MMP2 cntr CSN | Thrombin counter | others
O=[N+]([O-])c1ccc(C[n+]2cccc3ccc4cccnc4c32)cc1 | 1 | 3 | 6 | 8 | -10 | / | / | / | / | /
O=C(NC1CCCCC1)C1c2ccccc2OCC(=O)N1Cc1ccc2c(c1)OCO2 (stereo not drawn) | -2 | / | / | / | 0 | / | / | / | / | /
CCOc1ccc(N(C)c2ccc(/C=C3/SC(=S)NC3=O)cc2)cc1 | 108 | 14 | -38 | 115* | 87* | 128* | 127* | 28 | 24* | 66*
CC1=Nc2ccccc2/C1=C/c1sc(=N)n(-c2nccs2)c1O | 36 | 14 | -7 | 99* | 44* | 112* | 122* | 48 | 17* | 43*
COc1cc(-c2coc3c(C(=O)NCc4ccc(C(F)(F)F)cc4)cccc23)ccc1O | -2 | / | / | / | -6 | / | / | / | / | /
CCCCN1C(=O)C(O)(CC(=O)c2c(C)coc2C)c2ccccc21 (stereo not drawn) | 0 | -1 | 6 | -1 | 2 | / | / | / | / | /
CN(/N=C/c1ccc(-c2ccc([N+](=O)[O-])cc2)o1)c1ccccc1 | 48* | 11 | -25 | 73* | 50* | 74* | 82* | 92* | 2 | 25*
CCOC(=O)SC1=N/C(=C\c2ccc(N(C)C)cc2)C(=O)S1 | 79* | 8 | -27 | 82* | 43* | 101* | 102* | 80* | -7 | 46*
